Tests used:
Rattus norvegicus [1] = assay: Hypotensive activity in iv dosed anesthetized normotensive Wistar rat assessed as maximal decrease in mean arterial pressure measured per gram of brain tissue; type: functional, Artery
[2] = Apparent partition coefficient, log P in octanol and 0.1 M phosphate buffer at pH 7.4; type: physicochemical; conditions: octanol/0.1 M phosphate buffer
Rattus norvegicus [3] = assay: Hypotensive activity in iv dosed anesthetized normotensive Wistar rat assessed as maximal decrease in mean arterial pressure; type: functional, Artery; conditions: for ED30: Rattus norvegicus, Wistar, Artery, iv
In short: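 Male Wistar rats (190-220 g) anaesthetised with pentobarbitone sodium 75 mg/kg ip, kept at 37 ± 1 °C, ventilated and heparinised. Carotid arterial pressure recorded; animals outside 100–150 mmHg after ~20 min equilibration discarded. Graded iv doses in saline, with randomised agents and doses and one rat per experiment. Log-dose–response curves of maximal fall in mean pressure gave the dose (μmol/kg) for a 30% decrease (ED30).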

Rattus norvegicus [4] = assay: Hypotensive activity in iv dosed anesthetized normotensive Wistar rat assessed as 30% decrease in mean arterial pressure; conditions: Artery

Structure (SMILES)	log(1/ED30) (Rattus norvegicus [1])	logD [2]	log(1/ED30) (Rattus norvegicus [3])	ED30 (Rattus norvegicus [3])	ED30 (Rattus norvegicus [4])
Cl.c1ccc(NC2=NCCN2)cc1	-0.42	-1.92	-2.1	25 mg/kg	–
Cl.Clc1cccc(Br)c1N=C1NCCN1	1.72	0.87	2.22	–	2.9 µg/kg
Brc1cccc(Br)c1N=C1NCCN1.Cl	1.4	1.21	2.04	0.0055 mg/kg	–
Cl.Fc1cccc(Cl)c1N=C1NCCN1	1.13	0.52	1.47	0.0125 mg/kg	–
Cl.Clc1cc(Cl)c(N=C2NCCN2)c(Cl)c1	–	–	–	0.021 mg/kg	–
Cl.Clc1cccc(N=C2NCCN2)c1Cl	1.13	0.57	1.37	0.013 mg/kg	–
Cc1cc(Cl)c(N=C2NCCN2)c(Cl)c1.Cl	0.87	0.73	1.22	0.021 mg/kg	–
Cc1cccc(Cl)c1N=C1NCCN1.Cl	1.57	-0.57	1.12	0.019 mg/kg	–
Cl.Clc1cc(Br)cc(Cl)c1N=C1NCCN1	–	1.97	1.03	0.06 mg/kg	–
Cc1cccc(C)c1N=C1NCCN1.Cl	2.14	-1.54	0.85	0.032 mg/kg	–
Cl.Clc1ccc(N=C2NCCN2)c(Cl)c1	0.58	0.29	0.68	0.061 mg/kg	–
Cc1ccc(N=C2NCCN2)c(Cl)c1.Cl	1.07	-0.48	0.68	0.053 mg/kg	–
Cc1cc(Cl)cc(Cl)c1N=C1NCCN1.Cl	0.4	0.47	0.57	0.079 mg/kg	–
Cc1cc(C)c(N=C2NCCN2)c(Cl)c1.Cl	0.83	-0.36	0.52	0.08 mg/kg	–
Cl.Clc1ccc(Cl)c(N=C2NCCN2)c1	0.03	0.65	0.32	0.15 mg/kg	–
Brc1cc(Br)c(N=C2NCCN2)c(Br)c1.Cl	-0.65	2.24	0.28	0.58 mg/kg	–
Cl.Clc1ccccc1N=C1NCCN1	0.67	-0.67	0.15	0.17 mg/kg	–
Cc1cc(Cl)cc(C)c1N=C1NCCN1.Cl	0.54	-0.62	0.04	0.24 mg/kg	–
Cc1cc(Cl)ccc1N=C1NCCN1.Cl	0.8	-1.06	-0.05	0.275 mg/kg	–
Cc1cc(C)c(N=C2NCCN2)c(C)c1.Cl	0.98	-1.28	-0.07	0.28 mg/kg	–
Cl.Fc1cccc(F)c1N=C1NCCN1	-0.22	-0.16	-0.29	0.6 mg/kg	–
Cl.O=[N+]([O-])c1cc(Cl)c(N=C2NCCN2)c(Cl)c1	-1.68	1.92	-0.34	4.5 mg/kg	–
Cc1cc(Br)cc(C)c1N=C1NCCN1.Cl	-0.1	-0.28	-0.36	0.7 mg/kg	–
Cc1ccc(N=C2NCCN2)c(C)c1.Cl	0.86	-1.66	-0.56	0.81 mg/kg	–
Cc1ccccc1N=C1NCCN1.Cl	0.91	-1.82	-0.67	0.99 mg/kg	–
COc1cc(Cl)c(N=C2NCCN2)c(Cl)c1.Cl	-0.82	0.15	-0.78	2 mg/kg	–
Cl.Clc1cccc(Cl)c1NC1=NCCN1 [CLONIDINE HYDROCHLORIDE]	1.78	–	2.14	–	2.7 µg/kg

— ChEMBL document CHEMBL3272166, “Quantitative structure-activity relationships in centrally acting imidazolidines structurally related to clonidine” (J Med Chem, 1977)
